Runt-SMMHC FRET: inhibitors of RUNX1 Runt–CBFb-SMMHC binding, primary screen, biochemical, FRET, Cerulean-Runt, Venus-CBFb-SMMHC, uHTS | Runt-related transcription factor 1 (Homo sapiens) + Core-binding factor subunit beta … | Cerulean-Runt/Venus-CBFb-SMMHC FRET ratio 530/480, 1 h | inhibition, % at 20 µM | 0.74% of 220,000 active;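 active = mean inhibition across duplicate retests at 20 µM reaching about 50%, limit read from the data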;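 note: inhibitors lower the FRET ratio by blocking Runt binding to CBFb-SMMHC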
Target sequence (Q01196 whole entry, looked up): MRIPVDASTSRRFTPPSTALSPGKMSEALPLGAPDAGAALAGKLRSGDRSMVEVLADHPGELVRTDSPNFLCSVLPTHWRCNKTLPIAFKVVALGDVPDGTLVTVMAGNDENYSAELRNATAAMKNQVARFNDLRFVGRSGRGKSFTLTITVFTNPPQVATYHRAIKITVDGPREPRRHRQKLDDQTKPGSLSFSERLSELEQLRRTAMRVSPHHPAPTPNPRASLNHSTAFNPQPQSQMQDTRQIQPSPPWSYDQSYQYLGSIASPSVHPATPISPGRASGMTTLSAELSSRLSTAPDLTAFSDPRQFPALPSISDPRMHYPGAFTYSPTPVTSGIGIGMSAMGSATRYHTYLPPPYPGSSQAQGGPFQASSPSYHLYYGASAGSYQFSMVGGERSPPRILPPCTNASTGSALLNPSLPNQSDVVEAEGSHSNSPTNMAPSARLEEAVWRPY
Target sequence (Q13951 whole entry, looked up): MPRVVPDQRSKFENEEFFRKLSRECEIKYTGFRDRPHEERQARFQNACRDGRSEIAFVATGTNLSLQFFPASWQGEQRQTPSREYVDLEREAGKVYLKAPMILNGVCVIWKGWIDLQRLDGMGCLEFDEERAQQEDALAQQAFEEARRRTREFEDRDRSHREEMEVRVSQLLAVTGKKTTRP
Runt-CBFb FRET: inhibitors of RUNX1 Runt–CBFb binding, primary screen, biochemical, FRET, Cerulean-Runt, Venus-CBFb, uHTS; Cerulean-Runt/Venus-CBFb FRET ratio 530/480, 1 h; Runt-related transcription factor 1 (Homo sapiens) + Core-binding factor subunit beta …; inhibition, % at 20 µM; 0.46% of 220,000 active;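 active = inhibition over about 50% at 20 µM in the single-dose screen, limit read from the data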
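test system = Cerulean-Runt domain fusion protein, energy donor | probe or stimulus = Venus-CBFb binding partner, 100 nM | incubation = two 1 h room-temperature incubations shielded from light | detection = fluorescence energy transfer, 422 nm excitation, 530/480 nm emission | measure = loss of energy transfer signal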
Hck-Nef inh: inhibitors of Nef-activated human Hck kinase, primary screen, biochemical, Z-Lyte FRET, 384-well, Hck-YEEI | Recombinant Hck-YEEI plus Nef, Z-Lyte FRET kinase assay | 0.68% of 220,000 active | inhibition, % at 20 µM;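 active = Hck-Nef kinase inhibition above about 50%, limit read from the data; inactive = inhibition below that limit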
RanGTP-Impb inh: inhibitors of RanGTP-importin-beta interaction, primary screen, biochemical, FRET, CFP-Ran, YFP-importin-beta, homogeneous; inhibition, % (test concentration not listed); AID 2216, 2009; 1.1% of 300,000 active; cell-free CFP-Ran/YFP-importin-beta FRET ratio;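 active = more than half of the replicate wells show a fall in the fluorescence ratio signal beyond about 16%, limit read from the data, passing the limit was not always enough; inconclusive = exactly half of the replicate wells pass the set limit; inactive = fewer than half of replicates pass the limit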
Each line names hits and unclear results; the compound was inactive in the other large screens. Shown are actives, neighbours in structure and some others; about 1.8% of the full set was active somewhere.

CCOC(=O)C(Sc1cc(-c2ccccc2)nc2ncnn12)C(C)=O (stereo unspecified)	none
CCOC(=O)C1CCN(Cc2cn(C)nc2-c2ccc(Oc3ccccc3)cc2)CC1	none
COC(=O)C1CCN(Cc2cc(=O)oc3cc(OC)ccc23)CC1	none
COc1ccccc1NC(=O)CNC(=O)c1ccccc1C	RanGTP-Impb inh 24.5
COCCNC(=O)Cn1cc(/C=C(\C#N)C(=O)NC2CCCC2)c2ccccc21	RanGTP-Impb inh 52 (no result: Runt-SMMHC FRET, Runt-CBFb FRET, Hck-Nef inh)
O=C1N/C(=C\c2ccc(O)cc2)C(O)=C1C=NCc1ccccc1	Hck-Nef inh 69
O=C(CCc1ccc(O)cc1)c1c(O)cc(O)cc1O	Hck-Nef inh 63
O=C(NCCCN1CCOCC1)/C(=C/c1ccco1)NC(=O)c1ccccc1	none (no result: Runt-SMMHC FRET, Runt-CBFb FRET, Hck-Nef inh)
CC1(C)CC(=O)C2=C(C1)NC1=C(C(=O)c3ccccc31)C2c1cc([N+](=O)[O-])ccc1O (stereo unspecified)	none
Cc1cc(/C=C2\SC(=S)NC2=O)c(C)n1-c1ccc(O)cc1	RanGTP-Impb inh 23
O=C1Nc2ccccc2C1=Nc1ccc(S(=O)(=O)Nc2nccs2)cc1	Hck-Nef inh 67
COc1cc(/C=N/NC(=O)c2nc(-c3ccccc3)n(-c3ccccc3)n2)ccc1O	RanGTP-Impb inh inconclusive
CCOc1ccc2nc(NCCCNS(=O)(=O)c3ccccc3)c(C#N)cc2c1	Runt-SMMHC FRET 61.3, Runt-CBFb FRET 80.5, RanGTP-Impb inh 134.0
O=C(O)c1ccc(N2CCS(=O)(=O)CC2)cc1	none (no result: RanGTP-Impb inh)
COc1ccc(C(=O)C2CCCN(C(=O)c3n[nH]c4c3CCCC4)C2)cc1OC (stereo unspecified)	none
Cc1ccc(NC(=O)CSc2ncccn2)cc1F	RanGTP-Impb inh 96.1
Nc1nc(-c2ccccc2)[nH]c(=O)c1N=O	none
Clc1cccc(/C=N/Nc2nnc(Cl)c3ccccc23)c1	RanGTP-Impb inh 34
COc1ccccc1N1CCN(C(=O)/C=C/c2cccc([N+](=O)[O-])c2)CC1	none
Cc1cc(C)cc(NC(=O)/C(C#N)=C/c2cn(CC(=O)NCc3ccco3)c3ccccc23)c1	RanGTP-Impb inh 82
C/C(=N\NC(=S)NCCc1ccccc1)c1cccc(Br)c1	none
CC(CC(=O)NCCc1ccc(F)cc1)c1ccccc1 (stereo unspecified)	none (no result: Runt-SMMHC FRET, Runt-CBFb FRET, Hck-Nef inh)
CCN1CCc2nc(NC(=O)c3ccc(S(=O)(=O)N(C)C)cc3)sc2C1	none
Nc1n[nH]c2cc(=O)n(-c3ccc(Cl)cc3)nc12	Runt-SMMHC FRET 54.0, RanGTP-Impb inh 76.6
COc1ccc(-c2cc(C(F)(F)F)c(C#N)c(=O)[nH]2)cc1	Runt-SMMHC FRET 105.0, RanGTP-Impb inh 49.4
C=CSc1sc(Cl)c(N(CC)CC)c1[N+](=O)[O-]	none
COc1cc(NS(=O)(=O)c2ccc(N/C=C\C(=O)c3ccc(OC)c(OC)c3)cc2)nc(OC)n1	Runt-SMMHC FRET 82.6
Cc1cc(NC(=O)CCN2CCC(C(N)=O)CC2)ccc1Br	RanGTP-Impb inh 58.6
CN(Cc1cn(Cc2ccccc2)nc1-c1ccc2c(c1)OCO2)Cc1nccn1C	none
CCCC1(c2ccccc2)NC(=O)N(CC(=O)N(C)Cc2c(F)cccc2Cl)C1=O (stereo unspecified)	none (no result: Runt-SMMHC FRET, Runt-CBFb FRET, Hck-Nef inh)
Nc1[nH]nc2ncc3cc4ccccc4nc3c12	Hck-Nef inh 67.1
CCN1C(=O)C2(C(C#N)=C(N)Oc3n[nH]c(-c4ccc(Cl)cc4)c32)c2ccccc21 (stereo unspecified)	none
Cc1cc(C)nc(SCCC(=O)N(C)C)n1	none
CCOc1ccc(N/C(N)=N/c2nc(CSc3nnnn3-c3ccccc3)cc(=O)[nH]2)cc1	RanGTP-Impb inh inconclusive
Cc1ccc(N(C(=O)c2csnn2)C(C(=O)NCc2ccccc2)c2cccnc2)cc1 (stereo unspecified)	none (no result: Runt-SMMHC FRET, Runt-CBFb FRET, Hck-Nef inh)
Fc1cccc(NC(=S)NNc2c3ccccc3nc3ccccc23)c1	Runt-SMMHC FRET 87.0, Runt-CBFb FRET 88.0
COc1ccc(-c2cc(-c3ccco3)[nH]c(=O)c2C#N)cc1	Runt-SMMHC FRET 85.5
CC(C)(C)NS(=O)(=O)c1ccc(CCC(=O)N2CCOCC2)cc1	RanGTP-Impb inh 34.8
CCOC(=O)c1cc2c(=O)n3cccc(C)c3nc2n(CCOC)c1=NC(=O)c1ccncc1	none (no result: Runt-SMMHC FRET, Runt-CBFb FRET, RanGTP-Impb inh)
Cc1cccc(NC(=O)CN2C(=O)S/C(=C\c3cccn3-c3cccc(C(=O)O)c3)C2=O)c1	Hck-Nef inh 72
COc1ccc2nc(N3CCCC3)c(C#N)cc2c1	Runt-CBFb FRET 60 (no result: Runt-SMMHC FRET)
O=S(=O)(c1ccc2nc(Nc3ccccc3)ccc2c1)N1CCCCC1	none (no result: Runt-SMMHC FRET, Runt-CBFb FRET, Hck-Nef inh)
Cc1ccc2c(n1)sc1c(-c3ccccc3)c(C#N)c(N)nc12	Runt-SMMHC FRET 100, RanGTP-Impb inh 56
CCC(C)COC(=O)C(C#N)c1nc2ccccc2nc1N1CCCCC1 (stereo unspecified)	RanGTP-Impb inh 23.1
CC(=O)N1CCc2c(sc(NC(=O)CS(=O)(=O)c3ccc(F)cc3)c2C(N)=O)C1	RanGTP-Impb inh 21 (no result: Runt-SMMHC FRET, Runt-CBFb FRET, Hck-Nef inh)
CCc1cc2c(CN3CCN(C)CC3)cc(=O)oc2cc1O	Runt-SMMHC FRET 57, RanGTP-Impb inh 114
CCOC(=O)C1=C(N)Oc2ccc3ccccc3c2C1c1ccc(O)cc1 (stereo unspecified)	none (no result: Runt-SMMHC FRET, Runt-CBFb FRET, Hck-Nef inh)
COCCCn1c(=NC(=O)c2ccncc2)c(C#N)cc2c(=O)n3cccc(C)c3nc21	Runt-SMMHC FRET 62, RanGTP-Impb inh 68
Cc1nn(C(=O)c2cccs2)c(C)c1CN1C(=O)c2ccccc2C1=O	none
Cc1cc(=O)oc2cc(OC(=O)c3cncc(Br)c3)ccc12	Runt-SMMHC FRET 59, Hck-Nef inh 69
COc1ccc2c(c1)NC(c1ccc(N(C)C)cc1)c1cccn1-2 (stereo unspecified)	RanGTP-Impb inh 41.6
NC(N)=Nc1nc(-c2ccccc2)c2ccccc2n1	RanGTP-Impb inh 26
COc1cccc(C(=O)Nc2ccc(S(=O)(=O)Nc3onc(C)c3C)cc2)c1	none
CS(=O)(=O)Nc1ccc(C(=O)Nc2ccccc2-c2ccccc2)cc1	none (no result: Runt-SMMHC FRET, Runt-CBFb FRET, Hck-Nef inh)
O=S(=O)(c1cccc(Cl)c1Cl)N1CCN(C(=S)NCCCN2CCOCC2)CC1	RanGTP-Impb inh 25.4
Cc1ccccc1CN1CCN(Cc2cc(=O)c3ccccc3[nH]2)CC1CCO (stereo unspecified)	none (no result: Runt-SMMHC FRET, Runt-CBFb FRET, Hck-Nef inh)
CCc1cc2c(CN3CCN(CCO)CC3)cc(=O)oc2cc1O	Runt-SMMHC FRET 62, Runt-CBFb FRET 70, RanGTP-Impb inh 113
CC(C)NC(=O)COc1coc(CN2CCN(Cc3ccccc3)CC2)cc1=O	none (no result: Runt-SMMHC FRET, Runt-CBFb FRET, Hck-Nef inh)
CCOc1ccccc1NC(=O)CCCNC(=O)Cn1cnc2sc(C)c(C)c2c1=O	none (no result: Runt-SMMHC FRET, Runt-CBFb FRET, Hck-Nef inh)
COc1ccc2nc(N3CCCCC3)c(C#N)cc2c1	Runt-CBFb FRET 74, RanGTP-Impb inh 31
Cc1cc2c(cc1S(=O)(=O)NCc1ccc(N(C)C)cc1)OCC(=O)N2	none (no result: Runt-SMMHC FRET, Runt-CBFb FRET, Hck-Nef inh)

Source: PubChem
